{
  "source": "ChEMBL document CHEMBL1145445",
  "about": "“Dual aromatase-steroid sulfatase inhibitors” (J Med Chem, 2007)",
  "key": {"Aromatase [1]": {"target": "T1, Aromatase (Homo sapiens, UniProt P11511)", "T1 sequence (P11511 whole entry)": "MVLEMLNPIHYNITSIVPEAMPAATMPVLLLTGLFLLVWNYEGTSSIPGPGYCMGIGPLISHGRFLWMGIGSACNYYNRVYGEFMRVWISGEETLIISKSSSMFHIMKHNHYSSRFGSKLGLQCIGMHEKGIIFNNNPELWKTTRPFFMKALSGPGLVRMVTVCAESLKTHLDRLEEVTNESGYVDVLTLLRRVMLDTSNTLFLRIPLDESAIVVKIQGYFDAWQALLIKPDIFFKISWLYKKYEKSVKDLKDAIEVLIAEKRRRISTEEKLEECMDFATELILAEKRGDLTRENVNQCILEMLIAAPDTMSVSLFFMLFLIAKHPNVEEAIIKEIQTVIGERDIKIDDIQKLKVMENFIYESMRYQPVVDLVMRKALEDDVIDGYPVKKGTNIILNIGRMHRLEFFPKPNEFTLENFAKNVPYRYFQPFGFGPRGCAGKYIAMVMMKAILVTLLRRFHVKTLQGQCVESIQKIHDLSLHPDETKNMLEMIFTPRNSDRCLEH", "experiment": "Inhibition of aromatase in JEG3 cell membrane", "assay_type": "cell-based, JEG-3"}, "Steryl-sulfatase": {"target": "T2, Steryl-sulfatase (Homo sapiens, UniProt P08842)", "T2 sequence (P08842 whole entry)": "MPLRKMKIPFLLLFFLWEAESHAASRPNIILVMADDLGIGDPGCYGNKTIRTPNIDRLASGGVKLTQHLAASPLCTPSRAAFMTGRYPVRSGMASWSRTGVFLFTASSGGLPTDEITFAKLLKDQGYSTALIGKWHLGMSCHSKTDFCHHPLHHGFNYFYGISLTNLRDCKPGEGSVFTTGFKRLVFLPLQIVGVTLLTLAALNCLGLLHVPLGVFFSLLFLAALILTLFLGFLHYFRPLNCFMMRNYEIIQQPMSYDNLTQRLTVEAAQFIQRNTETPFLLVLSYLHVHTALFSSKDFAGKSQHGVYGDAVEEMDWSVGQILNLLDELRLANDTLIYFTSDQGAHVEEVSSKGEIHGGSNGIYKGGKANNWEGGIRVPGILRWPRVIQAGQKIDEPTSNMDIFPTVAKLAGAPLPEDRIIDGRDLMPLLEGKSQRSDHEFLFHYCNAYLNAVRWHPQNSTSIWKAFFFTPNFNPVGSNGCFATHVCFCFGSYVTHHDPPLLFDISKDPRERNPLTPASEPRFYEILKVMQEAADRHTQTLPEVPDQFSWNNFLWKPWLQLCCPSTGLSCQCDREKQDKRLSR", "experiment": "Inhibition of steroid sulfatase in JEG3 cell membrane", "assay_type": "cell-based, JEG-3"}, "Aromatase [2]": {"target": "T1, Aromatase", "experiment": "Inhibition of aromatase in JEG3 cell membrane at 1 uM", "assay_type": "cell-based", "conditions": "JEG-3, human; read-out: Activity"}, "Rattus norvegicus [3]": {"tested_on": "Rattus norvegicus", "experiment": "Inhibition of aromatase in Wistar rat assessed as reduction of PMSG-stimulated plasma estradiol level at 10 mg/kg, po after 3 hrs", "assay_type": "functional", "how_it_was_run": "(§1)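 Female Wistar rats got a single sc injection of PMSG (200 IU). Three days later they received a single oral 10 mg/kg dose in THF/propylene glycol (10:90). Plasma estradiol was measured by radioimmunoassay at 3 or 24 h. Results are % inhibition of PMSG-stimulated estradiol, mean ± SE, n = 3, by Student's t test.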"}, "Rattus norvegicus [4]": {"tested_on": "Rattus norvegicus", "experiment": "Inhibition of aromatase in Wistar rat assessed as reduction of PMSG-stimulated plasma estradiol level at 10 mg/kg, po after 24 hrs", "assay_type": "functional", "how_it_was_run": "as §1"}, "Rattus norvegicus [5]": {"tested_on": "Rattus norvegicus", "experiment": "Inhibition of steroid sulfatase in Wistar rat assessed as liver STS activity at 10 mg/kg, po after 3 hrs"}, "Rattus norvegicus [6]": {"tested_on": "Rattus norvegicus", "experiment": "Inhibition of steroid sulfatase in Wistar rat assessed as liver STS activity at 10 mg/kg, po after 24 hrs"}, "Rattus norvegicus [7]": {"tested_on": "Rattus norvegicus", "experiment": "Inhibition of steroid sulfatase in Wistar rat liver at 10 mg/kg, po", "assay_type": "functional", "how_it_was_run": "(§2)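 Female Wistar rats were primed with a single sc injection of PMSG (200 IU). Three days later they were dosed once orally at 10 mg/kg in THF/propylene glycol (10:90). Liver was collected 3 or 24 h after dosing and STS activity assayed. Results are expressed against activity in untreated animals, mean ± SE, n = 3.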"}, "Rattus norvegicus [8]": {"tested_on": "Rattus norvegicus", "experiment": "Inhibition of steroid sulfatase in Wistar rat liver at 10 mg/kg, po after 3 hrs", "assay_type": "functional", "how_it_was_run": "as §2"}},
  "data": [
    {"smiles": "COc1cc(CN(c2ccc(C#N)cc2)n2cnnc2)ccc1O", "values": [
      {"measurement": "IC50", "setting": "Aromatase [1]", "result": 2.8, "unit": "nM"}
    ]},
    {"smiles": "N#Cc1ccc(N(Cc2c(F)c(F)c(O)c(F)c2F)n2cnnc2)cc1", "values": [
      {"measurement": "IC50", "setting": "Aromatase [1]", "result": 159, "unit": "nM"}
    ]},
    {"smiles": "N#Cc1ccc(N(Cc2ccc(OS(N)(=O)=O)c(I)c2)n2cnnc2)cc1", "values": [
      {"measurement": "IC50", "setting": "Aromatase [1]", "result": 1.5, "unit": "nM"},
      {"measurement": "IC50", "setting": "Steryl-sulfatase", "result": 190, "unit": "nM"}
    ]},
    {"smiles": "N#Cc1ccc(N(Cc2ccc(O)c(C#N)c2)n2cnnc2)cc1", "values": [
      {"measurement": "IC50", "setting": "Aromatase [1]", "result": 24, "unit": "nM"}
    ]},
    {"smiles": "N#Cc1ccc(N(Cc2ccc(OS(N)(=O)=O)cc2)n2cnnc2)cc1", "values": [
      {"measurement": "inhibition at 1 µM", "setting": "Aromatase [2]", "result": 63.4, "unit": "%"}
    ]},
    {"smiles": "COc1ccc(CN(c2ccc(C#N)cc2)n2cnnc2)cc1O", "values": [
      {"measurement": "IC50", "setting": "Aromatase [1]", "result": 1.2, "unit": "nM"}
    ]},
    {"smiles": "N#Cc1ccc(N(Cc2cc(Cl)c(O)c(Cl)c2)n2cnnc2)cc1", "values": [
      {"measurement": "IC50", "setting": "Aromatase [1]", "result": 7.6, "unit": "nM"}
    ]},
    {"smiles": "COc1cc(CN(c2ccc(C#N)cc2)n2cnnc2)ccc1OS(N)(=O)=O", "values": [
      {"measurement": "IC50", "setting": "Aromatase [1]", "result": 42, "unit": "nM"},
      {"measurement": "IC50", "setting": "Steryl-sulfatase", "result": 380, "unit": "nM"}
    ]},
    {"smiles": "N#Cc1ccc(C(c2ccc(C#N)cc2)n2cncn2)cc1", "note": "[LETROZOLE]", "values": [
      {"measurement": "inhibition in vivo at 10 mg/kg", "setting": "Rattus norvegicus [3]", "result": 100, "unit": "%"},
      {"measurement": "inhibition in vivo at 10 mg/kg", "setting": "Rattus norvegicus [4]", "result": 100, "unit": "%"},
      {"measurement": "inhibition in vivo at 10 mg/kg", "setting": "Rattus norvegicus [5]", "result": 3, "unit": "%"},
      {"measurement": "inhibition in vivo at 10 mg/kg", "setting": "Rattus norvegicus [6]", "result": 6, "unit": "%"}
    ]},
    {"smiles": "N#Cc1ccc(N(Cc2ccc(C(F)(F)F)c(O)c2)n2cnnc2)cc1", "values": [
      {"measurement": "IC50", "setting": "Aromatase [1]", "result": 0.4, "unit": "nM"}
    ]},
    {"smiles": "N#Cc1ccc(N(Cc2ccc(O)c(I)c2)n2cnnc2)cc1", "values": [
      {"measurement": "IC50", "setting": "Aromatase [1]", "result": 0.33, "unit": "nM"}
    ]},
    {"smiles": "N#Cc1ccc(N(Cc2ccc(Cl)c(O)c2)n2cnnc2)cc1", "values": [
      {"measurement": "IC50", "setting": "Aromatase [1]", "result": 0.18, "unit": "nM"}
    ]},
    {"smiles": "NS(=O)(=O)Oc1ccc2c3c(c(=O)oc2c1)CCCCC3", "note": "[IROSUSTAT]", "values": [
      {"measurement": "inhibition in vivo at 10 mg/kg", "setting": "Rattus norvegicus [5]", "result": 100, "unit": "%"},
      {"measurement": "inhibition in vivo at 10 mg/kg", "setting": "Rattus norvegicus [6]", "result": 97, "unit": "%"}
    ]},
    {"smiles": "COc1cc(CN(c2ccc(C#N)cc2)n2cnnc2)cc(Cl)c1O", "values": [
      {"measurement": "IC50", "setting": "Aromatase [1]", "result": 0.51, "unit": "nM"}
    ]},
    {"smiles": "N#Cc1ccc(N(Cc2ccc(OS(N)(=O)=O)c(Br)c2)n2cnnc2)cc1", "values": [
      {"measurement": "inhibition in vivo at 10 mg/kg", "setting": "Rattus norvegicus [3]", "result": 100, "unit": "%"},
      {"measurement": "inhibition in vivo at 10 mg/kg", "setting": "Rattus norvegicus [4]", "result": 85, "unit": "%"},
      {"measurement": "inhibition in vivo at 10 mg/kg", "setting": "Rattus norvegicus [7]", "result": 100, "unit": "%"},
      {"measurement": "inhibition in vivo at 10 mg/kg", "setting": "Rattus norvegicus [8]", "result": 100, "unit": "%"},
      {"measurement": "inhibition in vivo at 10 mg/kg", "setting": "Rattus norvegicus [5]", "result": 98, "unit": "%"},
      {"measurement": "inhibition in vivo at 10 mg/kg", "setting": "Rattus norvegicus [6]", "result": 72, "unit": "%"}
    ]},
    {"smiles": "N#Cc1ccc(N(Cc2cccc(O)c2)n2cnnc2)cc1", "values": [
      {"measurement": "IC50", "setting": "Aromatase [1]", "result": 2.8, "unit": "nM"}
    ]},
    {"smiles": "N#Cc1ccc(N(Cc2ccc(OS(N)(=O)=O)c(C#N)c2)n2cnnc2)cc1", "values": [
      {"measurement": "IC50", "setting": "Aromatase [1]", "result": 27, "unit": "nM"},
      {"measurement": "IC50", "setting": "Steryl-sulfatase", "result": "> 10000", "unit": "nM"}
    ]},
    {"smiles": "N#Cc1ccc(N(Cc2ccc(Br)c(O)c2)n2cnnc2)cc1", "values": [
      {"measurement": "IC50", "setting": "Aromatase [1]", "result": 0.5, "unit": "nM"}
    ]},
    {"smiles": "N#Cc1ccc(N(Cc2ccc(O)c(C(F)(F)F)c2)n2cnnc2)cc1", "values": [
      {"measurement": "IC50", "setting": "Aromatase [1]", "result": 0.88, "unit": "nM"}
    ]},
    {"smiles": "COc1cc(CN(c2ccc(C#N)cc2)n2cnnc2)cc(Cl)c1OS(N)(=O)=O", "values": [
      {"measurement": "IC50", "setting": "Aromatase [1]", "result": 2.9, "unit": "nM"},
      {"measurement": "IC50", "setting": "Steryl-sulfatase", "result": 536, "unit": "nM"}
    ]},
    {"smiles": "N#Cc1ccc(N(Cc2ccc(F)c(OS(N)(=O)=O)c2)n2cnnc2)cc1", "values": [
      {"measurement": "inhibition in vivo at 10 mg/kg", "setting": "Rattus norvegicus [3]", "result": 82, "unit": "%"},
      {"measurement": "inhibition in vivo at 10 mg/kg", "setting": "Rattus norvegicus [4]", "result": 20, "unit": "%"},
      {"measurement": "inhibition in vivo at 10 mg/kg", "setting": "Rattus norvegicus [8]", "result": 100, "unit": "%"},
      {"measurement": "inhibition in vivo at 10 mg/kg", "setting": "Rattus norvegicus [5]", "result": 98, "unit": "%"},
      {"measurement": "inhibition in vivo at 10 mg/kg", "setting": "Rattus norvegicus [6]", "result": 33, "unit": "%"}
    ]},
    {"smiles": "COc1ccc(CN(c2ccc(C#N)cc2)n2cnnc2)cc1OS(N)(=O)=O", "values": [
      {"measurement": "IC50", "setting": "Steryl-sulfatase", "result": "> 10000", "unit": "nM"}
    ]},
    {"smiles": "N#Cc1ccc(N(Cc2ccc(Br)c(OS(N)(=O)=O)c2)n2cnnc2)cc1", "values": [
      {"measurement": "IC50", "setting": "Steryl-sulfatase", "result": "> 10000", "unit": "nM"}
    ]},
    {"smiles": "N#Cc1ccc(N(Cc2ccc(F)c(O)c2)n2cnnc2)cc1", "values": [
      {"measurement": "IC50", "setting": "Aromatase [1]", "result": 0.6, "unit": "nM"}
    ]}
  ]
}
